Shown are actives, neighbours in structure and some others; about 3.5% of the full set was active somewhere.
ERAP1 inh: human ERAP1 aminopeptidase inhibitors, primary screen, biochemical, single point, plate reader. Endoplasmic reticulum aminopeptidase 1 (Homo sapiens), Q9NZ08. recombinant ERAP1, Leu-AMC fluorescence, 60 min. inhibition, % at 10.7 µM. 0.15% of 340,000 active;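 active means mean replicate inhibition of at least 30%, or all replicates individually reaching that 30% level; inactive means mean below 30% and not every replicate reaching it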
PGC1a acetyl inh: inhibitors of PGC1a acetylation signal, primary screen, cell-based, U2OS, AlphaScreen, inhibitor mode; AlphaScreen anti-acetyl-lysine; with virally co-expressed GCN5 acetyltransferase; inhibition, % at 15.6 µM; 0.17% of 350,000 active;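 active means every replicate shows inhibition of at least 40%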
FGF22 binding: binders of human FGF22 protein, primary screen, FGF22 synaptogenesis inhibitor project, biophysical, thermal shift, single point; activity (Tm shift, normalised), % at 9.99 µM; recombinant FGF22 thermal shift, SYPRO orange fluorescence; percent of sucrose octasulfate shift, DMSO zero; 1.5% of 340,000 active; Fibroblast growth factor 22 (Homo sapiens), Q9HCT0;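 active means mean Tm shift, scaled 0 neutral to 100 positive control, at about 1.3% or above, every replicate too, limit read from the data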
Ecoli rRNA inh: reduced GFP signal of wild-type E. coli, primary screen, bacterial rRNA inhibitor project, GFP/RFP fluorescence, OD600, single point. E. coli WT GFP vs humanized-ribosome RFP mutants, 24 h; active compounds read low; DMSO median 0, no signal -100. GFP signal change (wild-type ribosome), % (no concentration beside the values). 1.6% of 350,000 active;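 active means significant combined selectivity score with lowered wild-type GFP, culture density cut under 30%, mutant RFP and density less affected; inactive means any of these conditions unmet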
HIV Env fusion: inhibitors of HIV-1 Env-driven cell-cell fusion, primary screen, HeLa-JRFL effector, CEM21 target cells, luciferase | inhibition, % at 12.3 µM | 1.1% of 360,000 active;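 active means mean replicate inhibition score of at least 50 and every replicate individually at or above 50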
Cneo AK release: Cryptococcus neoformans cell lysis inducers, primary screen, AK release luminescence, single concentration; lysis activity, % at 15 µM; C. neoformans lysis, adenylate kinase release luminescence, 4 h; normalised: neutral wells 0, clomiphene wells 100; 0.2% of 360,000 active;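 active means mean lysis activity across replicates of at least 80%, whatever share of replicates individually reach that level; inactive means mean lysis activity below 80%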
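Material – log-phase Cryptococcus neoformans yeast cells · Input – 5 × 10^6 yeast cells/mL · Medium – fresh YPD growth medium · Doses – single compound concentration per well · Timing – static 4 h at 37 °C with compound, 1 h detection · Detection – adenylate kinase release luminescence · Read-out – signal increase indicating cell lysis · Control set – Clomiphene as positive lysis control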
A number is an active result; - = inactive; . = not tested or not shown; ! = not confirmed by another sample; [ ] = remark or other dose.

SMILES	ERAP1 inh	PGC1a acetyl inh	FGF22 binding	Ecoli rRNA inh	HIV Env fusion	Cneo AK release
Cc1ccc(NS(=O)(=O)c2cc(C(=O)N(C)C)ccc2C)cc1C	-	-	43	-	-	.
COC(=O)CNC(=O)CSc1ccccn1	.	-	-	.	-	-
Nc1c(C(=O)c2ccccc2)sc(Nc2ccccc2)c1S(=O)(=O)c1ccccc1	.	-	.	.	-	-
CC(=O)c1sc(NS(=O)(=O)c2ccc(C)cc2)nc1C	-	-	-	-	-	.
COCCc1ncc(CN2CCCC(C(=O)Nc3cccc(-c4cccc(C)c4)c3)C2)cn1 (stereo unspecified)	-	-	-	-	-	-
CC(C)OP(=O)(c1ccc(N(C)C)cc1)C(Nc1ccccc1)c1ccccc1 (stereo unspecified)	-	-	-	-27	85	.
COc1ccc(NS(=O)(=O)c2cccc(C(=O)N/N=C/c3c(F)c(F)c(F)c(F)c3F)c2)cc1	-	-	-	-	-	-
Cc1ccc(C(=O)NC(=C(Cl)Cl)S(=O)(=O)c2ccc(C)cc2)cc1	.	.	.	.	-	-
O=C(NCc1ccccc1)[C@@H]1CCCN1C(=O)[C@@H]1CCCN1C(=O)c1cccc2ccccc12	-	.	-	-	75	.
COc1ccc(NC(=O)c2sccc2-n2cccc2)cc1	-	-	-	-30.8	-	-
O=C1C(=O)N(CCS(=O)(=O)c2ccccc2)c2ccccc21	-	-	-	-	-	-
COc1ccc(-c2cnc3c(c2)C(=O)N([C@H](C)CO)C[C@H](C)[C@H](CN(C)Cc2ccccc2)O3)cc1	-	-	-	-	-	-
CCC(=O)c1ccc(OCC(=O)OCC(=O)N2CCN(c3ccc(OC)cc3)CC2)cc1	-	.	-	-	-	.
CC(O)CNc1nc2ccccc2n1-c1ncnc2sc3c(c12)CCC3 (stereo unspecified)	.	-	.	.	60	-
Cc1cc2occ(CC(=O)N(CCC(C)C)c3c(N)n(Cc4ccccc4)c(=O)[nH]c3=O)c2cc1C	-	-	-	-	-	-
O=C(CN(c1ccc2c(c1)OCCO2)S(=O)(=O)c1ccccc1)N1CCN(Cc2ccccc2)CC1	-	.	43.5	-	-	-
CO[C@@H]1CN(C)C(=O)c2ccc(NC(C)=O)cc2OC[C@@H](C)N(C(=O)Cc2cccnc2)C[C@H]1C	-	-	.	-	-	97.4
C[C@@H]1CN([C@H](C)CO)C(=O)c2cc(C3=CCCCC3)cnc2O[C@H]1CN(C)C(=O)Cc1ccccc1	-	-	-	-	-	-
O=C(NN=C1c2ccccc2-c2ccccc21)c1ccccc1	-	-	-	-32.4	-	-
COc1ccc(C(=O)c2c3ccccc3[n+]([O-])n2CCCN)cc1	-	-	-	-	-	-
CC(=O)Oc1ccccc1C(=O)N(C1CCCCC1)C1CCCCC1	-	.	-	-	-	-
CC(C)[C@H](NC(=O)c1cccc(S(=O)(=O)N2CCOCC2)c1)C(=O)Nc1nccs1	-	.	-	-	-	-
CCC(c1nc2ccccc2c(=O)n1CCN1CCOCC1)N1C(=O)c2ccccc2C1=O (stereo unspecified)	.	-	.	.	-	-
CC(=O)c1ccc(N(CC(=O)NC2CCCC2)C(=O)c2csnn2)cc1	-	.	44	.	-	-
O=C(CP(=O)(c1ccccc1)c1ccccc1)Nc1nc2ccccc2s1	-	.	-	-35.9	-	.
